VLA-4 inh – inhibition in a human VLA-4 binding assay. AID 2557. 330,000 tested, 0.2% active. P13612. inhibition, % (about 7 µM as worked out from the volumes in the protocol). VLA-4 expressing cells, ligand binding flow cytometry; in the data active = inhibition above about 50%
ABCB6 inh 2 – blocks the human ABCB6 transporter | Q9NP58 | K562-ABCB6 porphyrin accumulation, flow cytometry, 1 h; hits give low values | fluorescence ratio to DMSO, % at 10 µM | 360,000 tested, 0.19% active;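 active = fluorescence ratio to DMSO below 75%, the collection mean minus 3 SD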;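 note: signal is porphyrin accumulated inside mitochondria; 100% equals median channel fluorescence of DMSO control wells; lower ratio means ABCB6 inhibition with less porphyrin fluorescence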
Target sequence (Q9NP58 whole entry, looked up): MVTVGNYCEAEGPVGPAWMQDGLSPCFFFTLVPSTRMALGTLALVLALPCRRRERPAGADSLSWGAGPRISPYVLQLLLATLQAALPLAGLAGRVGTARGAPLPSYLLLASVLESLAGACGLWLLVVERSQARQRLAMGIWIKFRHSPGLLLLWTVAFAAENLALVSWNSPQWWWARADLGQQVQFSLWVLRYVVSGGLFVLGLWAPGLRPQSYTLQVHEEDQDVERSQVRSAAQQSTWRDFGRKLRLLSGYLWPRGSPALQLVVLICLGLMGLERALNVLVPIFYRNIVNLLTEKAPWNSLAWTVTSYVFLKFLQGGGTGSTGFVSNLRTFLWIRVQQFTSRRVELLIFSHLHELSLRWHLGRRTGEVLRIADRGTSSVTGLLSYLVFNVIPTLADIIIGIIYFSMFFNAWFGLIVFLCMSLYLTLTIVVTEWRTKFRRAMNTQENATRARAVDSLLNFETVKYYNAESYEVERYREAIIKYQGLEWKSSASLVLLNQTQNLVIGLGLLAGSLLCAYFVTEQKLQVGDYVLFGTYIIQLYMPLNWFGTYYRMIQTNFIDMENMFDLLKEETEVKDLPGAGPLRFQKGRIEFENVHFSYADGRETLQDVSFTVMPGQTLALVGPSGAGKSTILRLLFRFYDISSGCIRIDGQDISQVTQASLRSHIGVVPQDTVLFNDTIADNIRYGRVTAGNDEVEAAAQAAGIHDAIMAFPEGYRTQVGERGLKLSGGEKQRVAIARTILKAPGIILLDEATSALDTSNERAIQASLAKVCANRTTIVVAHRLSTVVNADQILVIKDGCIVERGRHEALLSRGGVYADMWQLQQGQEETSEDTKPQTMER
MT1-MMP act inh – MT1-MMP (human) activation inhibition; 360,000 tested, 0.061% active; P50281; GFP/RFP ratio change, % at 20 µM; HT1080 RFP-PRO-GFP cells, GFP/RFP ratio fluorescence, overnight; percent of plate control window, DMSO zero; AID 651647;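 active = GFP/RFP ratio change of at least 30% with cell ATP level not reduced by more than half and red fluorescence within 50% of control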
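Assay system: HT1080 RFP-PRO-GFP cells. Benchmarks: DMSO vehicle wells and RFP-L50D-GFP reporter cell wells. Times: overnight cell settling, then overnight compound exposure, 37 °C, 5% CO2. Compound: 20 µM single dose, 1% DMSO. Read-out basis: GFP/RFP fluorescence ratio.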
Granule exo inh – blocks lytic granule exocytosis; TALL-104 LAMP-1 surface exposure, flow cytometry; cells stimulated with thapsigargin and PMA; inhibition, % at 10 µM; 360,000 tested, 0.66% active; AID 651702;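 active = inhibition above about 55%, limit read from the data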
DAGLB inh – blocks human DAGLB lipase activity | HEK293T DAGLB membrane lysate, EnzChek fluorogenic substrate | Q8NCG7 | inhibition, % at 5.17 µM | AID 504411 | 340,000 tested, 0.059% active; in the data active = inhibition above about 34%;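 note: 0% = enzyme with vehicle and 100% = wells lacking enzyme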
FGF22 binding – binders of recombinant human FGF22 by thermal shift | SYPRO orange fluorescence; percent of sucrose octasulfate shift, DMSO zero | activity (Tm shift, normalised), % at 9.99 µM | 340,000 tested, 1.5% active | AID 651658;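 active = mean Tm shift, scaled 0 neutral to 100 positive control, at about 1.3% or above, every replicate too, limit read from the data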
ABCB6 blocker 1 – human ABCB6 transporter inhibition | shares compounds with ABCB6 inh 2 | K562-ABCB6 porphyrin accumulation, flow cytometry, 1 h; hits give low values | 700 tested, under 10 active | ratio response (% of DMSO), % at 10 µM;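 active = repeat-averaged ratio response below 75% of DMSO, the collection mean minus 3 SD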;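 note: median porphyrin fluorescence at 575 nm with 488 nm excitation from mitochondria; lower ratio means less porphyrin signal so ABCB6 inhibition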
* = called active by the depositor; · = no result shown. A selection: hits, their analogues and other compounds. The true share with any hit is near 2%.

SMILES	VLA-4 inh	ABCB6 inh 2	MT1-MMP act inh	Granule exo inh	DAGLB inh	FGF22 binding	ABCB6 blocker 1
O=C(C[C@H]1CC[C@H]2[C@@H](COC[C@@H](O)CN2C(=O)Nc2cc(Cl)cc(Cl)c2)O1)NCC1CCCCC1	·	·	·	·	·	0	·
Cc1ccc(C)c(Cn2nnc3c(=O)[nH]c(C4CCN(C(=O)c5ccco5)CC4)nc32)c1	10	102	-2	8	2	0	102
Cc1ccc(C(=O)N2CCN(C(=O)C3CCCO3)CC2)cc1 (stereo not given)	3	100	-2	-3	-1	0	·
C[C@@H]1CN([C@H](C)CO)C(=O)Cc2cc(NC(=O)CCN3CCOCC3)ccc2O[C@H]1CN(C)C(=O)Nc1ccc(F)cc1	·	·	·	·	·	0	·
C[C@@H]1CN([C@@H](C)CO)C(=O)c2cc(NC(=O)c3ccncc3)ccc2O[C@@H](C)CCCCO[C@H]1CN(C)CC1CCCCC1	·	·	·	·	·	0	·
CCC(=O)N1[C@@H](CO)[C@@H](c2ccc(-c3ccccc3OC)cc2)C12CN(C(C)=O)C2	·	·	·	·	·	0	·
CC(=O)Nc1ccc2c(c1)C(=O)N(C)[C@@H]1CC[C@@H](CC(=O)NCC3CCCCC3)O[C@H]1CO2	·	·	·	·	·	0	·
Cc1ccc(S(=O)(=O)N2CCN(Cc3ccccc3)CC2)cc1	7	8.0*	-1	1	-1	0	92
CC(=O)c1cccc(NC(=O)CN2C(=O)NC3(CCCCCCC3)C2=O)c1	3	61*	0	1	0	·	99
S=c1[nH]nc(SCc2ccccc2)c2[nH]cnc12	·	95	8	-2	-1	0	·
C[C@H](CO)N1C[C@H](C)[C@H](CN(C)C(=O)Nc2ccc(F)cc2)Oc2ccc(NC(=O)Nc3ccc(F)cc3)cc2C1=O	·	·	·	·	·	0	·
O=C(CCc1ccc(S(=O)(=O)N2CCOCC2)cc1)Oc1ccccc1	-5	62*	-7	0	-3	·	98
N#CNC(=Nc1cccc(F)c1)SCc1cccc(F)c1	3	94	1	0	0	0	·
COc1ccc2oc(=N)c(C(=O)Nc3ccc(C)cc3)cc2c1	6	96	4	13	-4	0	·
CCOc1ccc(-c2cncc3nccn23)cc1	·	65*	-1	0	·	0	98
O=C1C2C3CCC(O3)C2C(=O)N1c1nccs1 (stereo not given)	·	100	5	0	0	0	·
COCC(=O)NC[C@H]1[C@@H](c2ccc(C3=CCCC3)cc2)[C@H](CO)N1C(C)=O	·	·	·	·	·	0	·
O=C(CCCc1ccccn1)c1ccccc1	·	102	0	-2	-4	0	·
Cn1c(=O)c2c(ncn2CC(=O)NC(C)(C)C)n(C)c1=O	-8	74*	7	-6	-2	0	99
CC1(C(=O)NS(=O)(=O)c2ccc(C#N)cc2)CCN1C(=O)C1(c2ccccc2)CCCC1 (stereo not given)	·	101	-12	-2	·	0	100
CC(=O)c1cccc(-c2ccnc3c2CC(C(=O)Nc2cccc(N(C)C)c2)O3)c1 (stereo not given)	·	92	-3	2	·	0	99
CO[C@@H]1CN(C)C(=O)c2cc(NC(=O)c3ccccc3F)ccc2OC[C@H](C)N(C)C[C@@H]1C	·	·	·	·	·	0	·
CC(C)c1ccc([N+](=O)[O-])cc1S(=O)(=O)N1CCN(C)CC1	8	72*	2	-3	-1	0	98
COCc1cn(CC[C@@H]2CC[C@@H](NC(=O)CCN3CCCCC3)[C@@H](CO)O2)nn1	·	·	·	·	·	0	·
CC(Sc1nc2ccccc2c(=O)n1C)C(=O)N(C)C1CCCCC1 (stereo not given)	-3	74*	-2	2	0	0	100
SMILES	VLA-4 inh	ABCB6 inh 2	MT1-MMP act inh	Granule exo inh	DAGLB inh	FGF22 binding	ABCB6 blocker 1
Cc1ccc2sc(C)[n+](CCO)c2c1	14	113	5	-2	2	0	·
Cc1ccc(S(=O)(=O)Nc2ccc3c(c2)C(=O)N([C@H](C)CO)C[C@@H](C)[C@H](CN(C)Cc2ccc4c(c2)OCO4)OCCCC[C@H](C)O3)cc1	·	·	·	·	·	-1	·
COc1cccc(NC(=O)c2sc3nc4n(c(=O)c3c2C)CCC4)c1	-5	24*	4	-9	2	0	102
Cc1ccc(OCC(O)CNC(=O)c2ccccc2C(=O)O)cc1 (stereo not given)	-3	71*	9	0	0	·	99
COc1ccc(CN(C)C[C@H]2Oc3ccc(NC(=O)Cn4cnnn4)cc3C(=O)N([C@@H](C)CO)C[C@H]2C)cc1	·	·	·	·	·	0	·
C[C@@H]1CN([C@H](C)CO)S(=O)(=O)c2ccc(-c3ccc(C#N)cc3)cc2O[C@H]1CN(C)Cc1ccccn1	·	·	·	·	·	0	·
CC(C)(C)CN1CCC(Oc2cccc(C(=O)N3CCNC(=O)C3(C)C)c2)CC1	-8	14*	-3	1	1	0	102
O=C1C=CCCN1C(=O)/C=C/c1ccccc1	·	·	·	·	·	1	·
CC1(C(=O)NS(=O)(=O)c2ccc3c(c2)CCO3)CCN1C(=O)C1(c2ccc(Cl)cc2)CCC1 (stereo not given)	·	87	5	5	·	0	96
O=[N+]([O-])c1ccc(Nc2ccc(F)cc2)nc1	18	93	4	1	2	·	·
C[C@H](CO)N1C[C@H](C)[C@@H](CN(C)S(C)(=O)=O)OCCCC[C@H](C)Oc2ccc(NC(=O)CCCN(C)C)cc2C1=O	·	·	·	·	·	0	·
NC(=O)[C@@H]1[C@H]2C(=O)O[C@H](c3ccccc3)[C@H](c3ccccc3)N2[C@H](c2ccc(OCCO)cc2)[C@@]12C(=O)Nc1ccccc12	·	·	·	·	·	0	·
COc1ccccc1C(=O)Nc1ccnn1C1CCN(C(=O)c2ccoc2)CC1	7	74*	-7	-3	2	0	98
CN1CCN(C(=O)C[C@H]2CC[C@@H]3[C@H](COC[C@@H](O)CN3C(=O)Nc3ccc(Cl)cc3)O2)CC1	·	·	·	·	·	0	·
N#Cc1cc2ccccc2nc1SCC(=O)NC1CC1	-18	92	5	2	2	0	·
COc1ccc(CN(C)C[C@@H]2Oc3ccc(NC(=O)Cc4ccccc4)cc3C(=O)N([C@@H](C)CO)C[C@H]2C)cc1	·	·	·	·	·	0	·
CN1c2ccc(-c3ccccc3)cc2[C@@H]2[C@@H](CCN2S(=O)(=O)c2ccccc2F)[C@@H]1CO	·	·	·	·	·	0	·

Screening data: PubChem BioAssay, several laboratories
